Tests used:
[1] = biological target: T1, 5-hydroxytryptamine receptor 2C (Homo sapiens, UniProt P28335); test: Displacement of [3H]Mesulergine from human 5-HT2C receptor expressed in HEK293FlpIN cells by radioligand binding assay; assay type: cell-based
T1 sequence (P28335 whole entry): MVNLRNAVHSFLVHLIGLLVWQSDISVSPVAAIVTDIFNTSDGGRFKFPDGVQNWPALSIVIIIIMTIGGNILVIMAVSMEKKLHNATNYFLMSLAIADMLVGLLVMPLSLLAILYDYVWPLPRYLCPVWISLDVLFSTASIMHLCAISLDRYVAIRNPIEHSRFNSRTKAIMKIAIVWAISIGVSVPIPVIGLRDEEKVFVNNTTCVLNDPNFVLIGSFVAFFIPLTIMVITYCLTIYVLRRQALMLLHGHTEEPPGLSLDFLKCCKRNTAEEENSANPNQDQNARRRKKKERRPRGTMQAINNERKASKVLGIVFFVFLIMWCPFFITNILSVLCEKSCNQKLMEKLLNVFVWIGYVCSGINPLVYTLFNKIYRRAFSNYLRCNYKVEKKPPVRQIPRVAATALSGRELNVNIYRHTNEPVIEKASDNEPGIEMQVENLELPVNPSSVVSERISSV

MDA-MB-231 [2] = test: Cytotoxicity against human MDA-MB-231 cells assessed as reduction in cell viability after 24 hrs by MTT assay; assay type: functional, cell-based; settings: MDA-MB-231, 24 h
In short: (§1)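 Cells exposed to compounds; viability read at 24, 48 and 72 h. Every experiment run in triplicate.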

MDA-MB-231 [3] = test: Cytotoxicity against human MDA-MB-231 cells assessed as reduction in cell viability after 48 hrs by MTT assay; assay type: functional, cell-based; settings: MDA-MB-231, 48 h; in short: as §1
MDA-MB-231 [4] = test: Cytotoxicity against human MDA-MB-231 cells assessed as reduction in cell viability after 72 hrs by MTT assay; assay type: functional, cell-based; settings: MDA-MB-231, 72 h; in short: as §1
[5] = test system: Lewis lung carcinoma cell line; test: Cytotoxicity against mouse LLC cells harboring […] assessed as reduction in cell viability after 24 hrs by MTT assay; assay type: functional, cell-based; in short: as §1
[6] = test system: Lewis lung carcinoma cell line; test: Cytotoxicity against mouse LLC cells harboring […] assessed as reduction in cell viability after 72 hrs by MTT assay; assay type: functional, cell-based; in short: as §1
[7] = biological target: T2, 5-hydroxytryptamine receptor 1A (Homo sapiens, UniProt P08908); test: Displacement of [3H]-Way100635 from human 5HT1A receptor expressed in stable CHO cell membranes by radioligand binding assay
T2 sequence (P08908 whole entry): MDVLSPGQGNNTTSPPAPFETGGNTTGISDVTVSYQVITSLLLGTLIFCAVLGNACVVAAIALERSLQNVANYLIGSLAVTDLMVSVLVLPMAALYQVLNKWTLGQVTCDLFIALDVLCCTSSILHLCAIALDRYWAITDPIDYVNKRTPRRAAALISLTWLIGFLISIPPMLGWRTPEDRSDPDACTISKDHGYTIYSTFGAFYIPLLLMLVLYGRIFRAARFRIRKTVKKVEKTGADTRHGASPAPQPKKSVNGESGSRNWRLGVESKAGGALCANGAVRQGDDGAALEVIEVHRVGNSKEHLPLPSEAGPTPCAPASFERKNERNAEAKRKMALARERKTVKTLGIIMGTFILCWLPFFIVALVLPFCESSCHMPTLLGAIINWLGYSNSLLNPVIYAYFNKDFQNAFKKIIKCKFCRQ

[8] = biological target: T3, 5-hydroxytryptamine receptor 1D (Homo sapiens, UniProt P28221); test: Displacement of [3H]5-CT from human 5-HT1D receptor expressed in HEK293T cells by radioligand binding assay; assay type: cell-based
T3 sequence (P28221 whole entry): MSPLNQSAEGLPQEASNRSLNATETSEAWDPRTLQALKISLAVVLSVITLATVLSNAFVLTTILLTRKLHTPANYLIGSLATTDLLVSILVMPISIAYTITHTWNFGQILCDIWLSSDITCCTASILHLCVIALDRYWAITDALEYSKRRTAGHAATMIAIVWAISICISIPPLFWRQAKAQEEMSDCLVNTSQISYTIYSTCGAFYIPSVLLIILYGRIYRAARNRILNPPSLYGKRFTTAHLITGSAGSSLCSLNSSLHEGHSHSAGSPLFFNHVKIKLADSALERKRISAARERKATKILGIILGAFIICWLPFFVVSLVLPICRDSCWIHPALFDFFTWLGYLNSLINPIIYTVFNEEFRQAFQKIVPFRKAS

[9] = biological target: T4, 5-hydroxytryptamine receptor 2A (Homo sapiens, UniProt P28223); test: Displacement of [3H]Ketanserin from 5-HT2A receptor (unknown origin) by radioligand binding assay
T4 sequence (P28223 whole entry): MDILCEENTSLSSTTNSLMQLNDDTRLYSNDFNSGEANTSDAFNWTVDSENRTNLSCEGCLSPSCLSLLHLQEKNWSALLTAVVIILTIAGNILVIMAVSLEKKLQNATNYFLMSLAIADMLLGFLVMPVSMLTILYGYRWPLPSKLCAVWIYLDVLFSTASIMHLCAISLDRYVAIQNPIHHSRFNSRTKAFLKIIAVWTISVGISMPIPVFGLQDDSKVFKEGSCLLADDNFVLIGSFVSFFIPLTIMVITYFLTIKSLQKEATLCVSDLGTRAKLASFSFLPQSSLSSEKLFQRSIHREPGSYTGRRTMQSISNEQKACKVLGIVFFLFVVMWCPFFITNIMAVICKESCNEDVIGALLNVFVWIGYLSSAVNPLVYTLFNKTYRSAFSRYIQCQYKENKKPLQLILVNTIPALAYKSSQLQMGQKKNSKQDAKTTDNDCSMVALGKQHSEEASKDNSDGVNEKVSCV

[10] = biological target: T5, 5-hydroxytryptamine receptor 7 (Homo sapiens, UniProt P34969); test: Displacement of [3H]LSD from human 5-HT7A receptor expressed in HEK cells by radioligand binding assay; assay type: cell-based
T5 sequence (P34969 whole entry): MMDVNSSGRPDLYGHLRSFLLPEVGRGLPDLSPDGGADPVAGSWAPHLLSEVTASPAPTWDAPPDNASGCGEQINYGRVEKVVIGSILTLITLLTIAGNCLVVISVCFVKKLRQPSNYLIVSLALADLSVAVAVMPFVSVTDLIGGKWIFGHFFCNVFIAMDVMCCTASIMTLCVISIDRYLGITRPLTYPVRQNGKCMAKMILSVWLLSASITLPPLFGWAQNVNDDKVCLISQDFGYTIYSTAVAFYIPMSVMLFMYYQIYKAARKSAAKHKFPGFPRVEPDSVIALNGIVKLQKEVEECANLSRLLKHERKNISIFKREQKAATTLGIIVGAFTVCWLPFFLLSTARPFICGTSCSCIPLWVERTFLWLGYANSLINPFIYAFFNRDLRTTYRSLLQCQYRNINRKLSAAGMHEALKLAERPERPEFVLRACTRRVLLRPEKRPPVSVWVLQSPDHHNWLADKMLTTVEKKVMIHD

D(3) dopamine receptor = D(3) dopamine receptor (Homo sapiens, UniProt P35462); test: Displacement of [3H]N-methylspiperone from human dopamine D3 receptor expressed in HEK293T cells by radioligand binding assay relative to control; assay type: cell-based; parameters: concentration or dose not given beside the values; settings: concentration not given here
Sequence of D(3) dopamine receptor (P35462 whole entry): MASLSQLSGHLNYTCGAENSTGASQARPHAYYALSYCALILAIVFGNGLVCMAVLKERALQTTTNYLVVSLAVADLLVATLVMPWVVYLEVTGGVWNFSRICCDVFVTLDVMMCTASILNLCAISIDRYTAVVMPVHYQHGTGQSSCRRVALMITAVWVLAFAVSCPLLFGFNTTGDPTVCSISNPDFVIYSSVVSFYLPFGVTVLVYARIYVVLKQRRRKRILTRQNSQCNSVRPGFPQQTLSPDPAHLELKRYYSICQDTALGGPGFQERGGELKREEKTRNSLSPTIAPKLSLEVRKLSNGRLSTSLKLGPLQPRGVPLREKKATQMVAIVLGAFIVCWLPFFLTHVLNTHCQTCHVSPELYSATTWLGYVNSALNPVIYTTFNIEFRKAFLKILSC

[11] = biological target: T6, D(4) dopamine receptor (Homo sapiens) (UniProt P21917); test: Displacement of [3H]N-methylspiperone from human dopamine D4 receptor by radioligand binding assay relative to control; parameters: concentration or dose not given beside the values; settings: concentration not given here
T6 sequence (whole entry): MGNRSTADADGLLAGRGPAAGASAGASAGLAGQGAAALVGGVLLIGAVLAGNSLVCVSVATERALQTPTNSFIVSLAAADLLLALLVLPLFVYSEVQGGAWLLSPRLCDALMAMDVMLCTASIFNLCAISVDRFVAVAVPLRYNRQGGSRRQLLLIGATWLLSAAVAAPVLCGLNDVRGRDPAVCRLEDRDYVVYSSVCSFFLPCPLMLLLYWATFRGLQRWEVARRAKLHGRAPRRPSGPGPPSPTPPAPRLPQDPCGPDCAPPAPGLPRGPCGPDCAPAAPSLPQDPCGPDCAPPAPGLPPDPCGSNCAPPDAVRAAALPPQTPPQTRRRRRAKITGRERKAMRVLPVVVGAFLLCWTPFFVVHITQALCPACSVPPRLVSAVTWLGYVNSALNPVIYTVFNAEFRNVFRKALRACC

[12] = biological target: T5, 5-hydroxytryptamine receptor 7; test: Displacement of [3H]LSD from human 5-HT7A receptor expressed in HEK cells by radioligand binding assay relative to control; assay type: cell-based
[13] = biological target: 5-hydroxytryptamine receptor 5A (Homo sapiens, UniProt P47898); test: Displacement of [3H]LSD from human 5-HT5A receptor expressed in Flp-In CHO cells by radioligand binding assay relative to control; assay type: cell-based; parameters: concentration or dose not given beside the values; settings: concentration not given here
Sequence of 5-hydroxytryptamine receptor 5A (P47898 whole entry): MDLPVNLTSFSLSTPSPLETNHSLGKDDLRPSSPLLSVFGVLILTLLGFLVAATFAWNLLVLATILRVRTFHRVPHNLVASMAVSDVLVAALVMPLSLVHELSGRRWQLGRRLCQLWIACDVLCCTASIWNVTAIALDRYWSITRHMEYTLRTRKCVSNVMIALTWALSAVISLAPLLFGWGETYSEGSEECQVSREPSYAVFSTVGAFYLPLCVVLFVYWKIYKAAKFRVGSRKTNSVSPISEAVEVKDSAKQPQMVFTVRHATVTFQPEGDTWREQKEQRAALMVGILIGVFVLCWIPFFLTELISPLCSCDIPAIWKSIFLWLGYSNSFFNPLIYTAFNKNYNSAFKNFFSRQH

[14] = biological target: T4, 5-hydroxytryptamine receptor 2A; test: Displacement of [3H]Ketanserin from 5-HT2A receptor (unknown origin) by radioligand binding assay relative to control; parameters: concentration or dose not given beside the values; settings: concentration not given here
[15] = biological target: 5-hydroxytryptamine receptor 2B (Homo sapiens, UniProt P41595); test: Displacement of [3H]LSD from human 5-HT2B receptor expressed in HEK cells by radioligand binding assay relative to control; assay type: cell-based; parameters: concentration or dose not given beside the values; settings: concentration not given here
Sequence of 5-hydroxytryptamine receptor 2B (P41595 whole entry): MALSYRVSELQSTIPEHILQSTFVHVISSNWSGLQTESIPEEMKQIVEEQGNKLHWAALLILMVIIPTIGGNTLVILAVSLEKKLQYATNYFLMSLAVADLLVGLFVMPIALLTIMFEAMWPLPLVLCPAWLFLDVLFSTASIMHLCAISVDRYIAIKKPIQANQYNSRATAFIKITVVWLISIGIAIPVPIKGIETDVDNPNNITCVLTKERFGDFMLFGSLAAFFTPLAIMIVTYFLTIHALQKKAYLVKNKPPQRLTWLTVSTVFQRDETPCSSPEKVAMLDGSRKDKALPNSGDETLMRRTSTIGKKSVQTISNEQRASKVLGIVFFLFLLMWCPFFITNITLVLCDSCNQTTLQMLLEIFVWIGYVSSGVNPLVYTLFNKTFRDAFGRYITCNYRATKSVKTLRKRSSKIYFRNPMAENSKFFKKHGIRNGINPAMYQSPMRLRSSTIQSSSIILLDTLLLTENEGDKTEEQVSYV

[16] = biological target: Kappa-type opioid receptor (Homo sapiens, UniProt P41145); test: Displacement of [3H]U69593 from KOR (unknown origin) expressed in HEK cells by radioligand binding assay; assay type: cell-based
Sequence of Kappa-type opioid receptor (P41145 whole entry): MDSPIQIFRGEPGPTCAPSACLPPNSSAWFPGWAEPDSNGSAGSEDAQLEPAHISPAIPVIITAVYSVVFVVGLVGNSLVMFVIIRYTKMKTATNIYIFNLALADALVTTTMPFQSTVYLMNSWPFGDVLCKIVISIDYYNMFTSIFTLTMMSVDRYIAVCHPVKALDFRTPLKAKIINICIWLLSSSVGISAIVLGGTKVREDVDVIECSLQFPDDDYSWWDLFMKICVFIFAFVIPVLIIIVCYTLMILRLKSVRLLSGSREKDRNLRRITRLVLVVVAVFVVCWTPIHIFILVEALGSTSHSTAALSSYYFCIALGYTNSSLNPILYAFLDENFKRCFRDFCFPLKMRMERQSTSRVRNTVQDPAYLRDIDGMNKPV

[17] = biological target: Delta-type opioid receptor (Homo sapiens, UniProt P41143); test: Displacement of [3H]DADLE from human DOR expressed in HEK cells by radioligand binding assay relative to control; assay type: cell-based; parameters: concentration or dose not given beside the values; settings: concentration not given here
Sequence of Delta-type opioid receptor (P41143 whole entry): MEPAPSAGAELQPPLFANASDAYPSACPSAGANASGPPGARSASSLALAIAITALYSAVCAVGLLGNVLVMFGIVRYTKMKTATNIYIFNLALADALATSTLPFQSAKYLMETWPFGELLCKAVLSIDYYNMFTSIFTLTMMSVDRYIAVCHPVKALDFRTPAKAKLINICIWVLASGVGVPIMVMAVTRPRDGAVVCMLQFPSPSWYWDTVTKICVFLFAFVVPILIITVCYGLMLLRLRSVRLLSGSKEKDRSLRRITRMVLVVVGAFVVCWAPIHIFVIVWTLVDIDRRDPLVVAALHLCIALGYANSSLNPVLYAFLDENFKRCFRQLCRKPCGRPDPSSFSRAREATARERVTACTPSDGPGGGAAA

D(1A) dopamine receptor = D(1A) dopamine receptor (Homo sapiens, UniProt P21728); test: Displacement of [3H]SCH23390 from human dopamine D1 receptor expressed in HEK293T cells by radioligand binding assay relative to control; assay type: cell-based; parameters: concentration or dose not given beside the values; settings: concentration not given here
Sequence of D(1A) dopamine receptor (P21728 whole entry): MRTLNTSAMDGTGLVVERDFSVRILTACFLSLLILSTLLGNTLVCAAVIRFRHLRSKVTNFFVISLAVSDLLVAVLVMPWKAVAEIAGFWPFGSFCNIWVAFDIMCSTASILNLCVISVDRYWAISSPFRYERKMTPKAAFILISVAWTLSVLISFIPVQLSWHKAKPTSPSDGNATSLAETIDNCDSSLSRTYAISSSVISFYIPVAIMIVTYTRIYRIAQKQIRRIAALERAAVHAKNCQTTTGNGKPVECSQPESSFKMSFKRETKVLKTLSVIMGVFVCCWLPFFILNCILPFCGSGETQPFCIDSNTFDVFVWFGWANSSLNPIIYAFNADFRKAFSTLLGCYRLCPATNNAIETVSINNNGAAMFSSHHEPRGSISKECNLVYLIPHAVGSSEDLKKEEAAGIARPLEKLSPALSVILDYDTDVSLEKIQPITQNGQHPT

[18] = biological target: T3, 5-hydroxytryptamine receptor 1D; test: Displacement of [3H]5-CT from human 5-HT1D receptor expressed in HEK293T cells by radioligand binding assay relative to control; assay type: cell-based; parameters: concentration or dose not given beside the values; settings: concentration not given here
D(1B) dopamine receptor = D(1B) dopamine receptor (Homo sapiens, UniProt P21918); test: Displacement of [3H]SCH23390 from human dopamine D5 receptor expressed in HEK293T cells by radioligand binding assay; assay type: cell-based
Sequence of D(1B) dopamine receptor (P21918 whole entry): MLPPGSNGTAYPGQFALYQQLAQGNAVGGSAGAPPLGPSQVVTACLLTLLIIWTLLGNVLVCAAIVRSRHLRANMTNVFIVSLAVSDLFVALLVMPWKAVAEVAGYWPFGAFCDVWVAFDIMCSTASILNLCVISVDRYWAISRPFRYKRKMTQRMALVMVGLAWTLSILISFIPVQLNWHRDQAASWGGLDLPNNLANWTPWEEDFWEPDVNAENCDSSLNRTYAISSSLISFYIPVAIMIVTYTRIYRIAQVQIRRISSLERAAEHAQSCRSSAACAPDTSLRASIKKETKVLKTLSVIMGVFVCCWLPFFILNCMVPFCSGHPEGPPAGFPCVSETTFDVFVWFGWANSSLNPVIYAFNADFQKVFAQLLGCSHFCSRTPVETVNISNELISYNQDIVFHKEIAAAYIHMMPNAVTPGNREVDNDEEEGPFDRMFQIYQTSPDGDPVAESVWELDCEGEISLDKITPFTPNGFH

[19] = biological target: Sodium-dependent noradrenaline transporter (Homo sapiens, UniProt P23975); test: Displacement of [3H]Nisoxetine from human NET expressed in HEK cells by radioligand binding assay relative to control; assay type: cell-based
Sequence of Sodium-dependent noradrenaline transporter (P23975 whole entry): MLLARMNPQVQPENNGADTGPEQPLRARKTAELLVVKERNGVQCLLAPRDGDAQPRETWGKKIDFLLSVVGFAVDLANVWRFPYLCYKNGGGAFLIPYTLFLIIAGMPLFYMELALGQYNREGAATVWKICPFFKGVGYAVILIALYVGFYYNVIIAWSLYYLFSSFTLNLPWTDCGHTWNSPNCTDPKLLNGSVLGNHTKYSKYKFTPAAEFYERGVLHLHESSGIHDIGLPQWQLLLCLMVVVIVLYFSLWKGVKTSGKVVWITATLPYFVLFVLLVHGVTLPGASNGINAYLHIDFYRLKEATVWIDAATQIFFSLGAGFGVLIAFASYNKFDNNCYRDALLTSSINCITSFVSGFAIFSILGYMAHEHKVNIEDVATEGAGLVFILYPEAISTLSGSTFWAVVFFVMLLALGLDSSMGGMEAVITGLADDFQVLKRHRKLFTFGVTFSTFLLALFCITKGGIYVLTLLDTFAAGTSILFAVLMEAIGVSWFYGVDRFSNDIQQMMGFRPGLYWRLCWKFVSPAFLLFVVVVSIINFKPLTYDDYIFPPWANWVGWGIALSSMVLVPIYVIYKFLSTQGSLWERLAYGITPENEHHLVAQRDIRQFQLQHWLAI

SMILES	Ki [1] [µM]	IC50 (MDA-MB-231 [2]) [µM]	IC50 (MDA-MB-231 [3]) [µM]	IC50 (MDA-MB-231 [4]) [µM]	IC50 [5] [µM]	IC50 [6] [µM]	Ki [7] [µM]	Ki [9] [µM]	Ki [10] [µM]	inhibition (D(3) dopamine receptor) [%]	inhibition [11] [%]	inhibition (INH) [12] [%]	inhibition [13] [%]	inhibition [14] [%]	inhibition [15] [%]	Ki [16] [µM]	inhibition [17] [%]	Ki ([8]; read-out: Ki) [µM]	inhibition (D(1A) dopamine receptor) [%]	inhibition [18] [%]	other results
OC1(c2ccc(Cl)c(C(F)(F)F)c2)CCN(CCCC=C(c2ccc(F)cc2)c2ccc(F)cc2)CC1	1.6	23.9	14.9	9.6	15.6	11.2	1.36	1.1	10	87.1	87.8	78.8	21.4	91.5	91.8	1.02	74.1				Ki [8]: Not Active
OC1(c2ccc(Cl)c(C(F)(F)F)c2)CCN(CCCC(c2ccccc2)c2ccccc2)CC1	2.13	9.3	8.7	8.4	11.4	9.2	0.481	1	0.326	97.4	98.9	82.1		94.3	92.5	1.33	82.7	0.628	97.2	83.3	Ki (D(1B) dopamine receptor): 0.121 µM; inhibition (INH) [19]: 90.6%
COc1ccc(N(CCCCN2CCC(O)(c3ccc(Cl)c(C(F)(F)F)c3)CC2)c2ccc(OC)cc2)cc1	0.74	8.1	7.1	5.4 to 7.1	6.3	2.7 to 6.1	10	0.9	0.949	65.1	73	55.2	50	94.1	77.5	10	77.6	10	56.6	78.8	Ki (D(1B) dopamine receptor): 0.623 µM; inhibition (INH) [19]: 86.4%
OC1(c2ccc(Cl)c(C(F)(F)F)c2)CCN(CCCCCc2ccc(F)cc2)CC1	2.55	19.4	11.9	9.8	26.9	8.2 to 9.8	0.901	0.889	1.12	77.8	89.2	75.9	16.4	68.5		1.7		4.43		50	
OC1(c2ccc(Cl)c(C(F)(F)F)c2)CCN(CCCC(c2ccc(F)cc2)c2ccc(F)cc2)CC1 [PENFLURIDOL]	0.881	6.1	5	5.1	6	4.3	0.356	0.361	0.28	98.2	77.6	98.4	95	95.2	97.3		89.1	3.56	96.5	91.3	Ki (D(1B) dopamine receptor): 0.125 µM; inhibition (INH) [19]: 86.2%
OC1(c2ccc(Cl)c(C(F)(F)F)c2)CCN(CCCN(c2ccc(F)cc2)c2ccc(F)cc2)CC1	0.402	6.7	5	3.5	7	4.1	1.26	0.164	1.57	94.4	76.5	85.9	67.7	94.6	95.5	0.667	65.9	0.752	96.8	80.7	Ki (D(1B) dopamine receptor): 0.437 µM; inhibition (INH) [19]: 97.4%
OC1(c2ccc(Cl)c(C(F)(F)F)c2)CCN(CCCCN(c2ccc(F)cc2)c2ccc(F)cc2)CC1	1.13	11.3	11.5	9.2	10.8	8.2	1.09	6.06	0.812	82.5	86.1	57.1	50	92.6	82.4	10	68.9	1.07	77.9	70.6	Ki (D(1B) dopamine receptor): 0.744 µM; inhibition (INH) [19]: 88.2%
OC1(c2ccc(Cl)c(C(F)(F)F)c2)CCN(CCCCC(c2ccc(F)cc2)c2ccc(F)cc2)CC1	1.71	5.3	5.7	4.8	5.6	4.2	1.39	1	0.969	95.7	96.9	84.9	75.8	96.3	93.3	2.67	84.5	0.844	92.6	79.3	Ki (D(1B) dopamine receptor): 0.529 µM; inhibition (INH) [19]: 98.3%

From ChEMBL document CHEMBL4257579, “Analogs of penfluridol as chemotherapeutic agents with reduced central nervous system activity” (Bioorg Med Chem Lett, 2018)
